# Measurements taken from ChEMBL document CHEMBL1153389, “Identification of novel antibacterial peptides by chemoinformatics and machine learning” (2009).
# What was measured:
# Type in all cases: functional
# [1] = tested on: Pseudomonas aeruginosa; test: Antimicrobial activity against Pseudomonas aeruginosa H1001 expressing luciferase gene assessed as ratio antimicrobial IC50 for drug to Bac2A peptide by luminescence assay
# Method in brief: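 Peptides are made by SPOT synthesis on cellulose, cleaved, and the spots placed in plate wells. Overnight P. aeruginosa H1001 (fliC::luxCDABE) is diluted 1:500 in 100 mM Tris-HCl pH 7.3 with 20 mM glucose and added to the wells. After 30 min, serial dilutions (8 rows) are made. Luminescence is read at 4 h. IC50 is taken from a sigmoid fit and expressed relative to Bac2A run in the same series.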
# [2] = tested on: Escherichia coli; test: Antimicrobial activity against extended-spectrum beta-lactamase producing Escherichia coli 64771 after overnight incubation by broth microdilution method
# Method in brief: (§1)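 Modified broth microdilution. Peptides are serially diluted in 0.01% acetic acid with 0.2% BSA at 10-fold the final concentration, then added to MH medium in polypropylene plates. Bacteria from an overnight culture are added to a final (2-7) × 10^5 CFU/mL. Plates are incubated overnight at 37 °C. MIC is the lowest concentration with no visible growth.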
# [3] = tested on: Staphylococcus aureus; test: Antimicrobial activity against Staphylococcus aureus ATCC 25923 after overnight incubation by broth microdilution method
# Method in brief: (§2)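 Modified broth microdilution in polypropylene 96-well plates with Mueller-Hinton (MH) medium. Bulk-synthesized peptides were serially diluted at 10-fold final strength in 0.01% acetic acid with 0.2% BSA, then added 1:10 to MH. Inoculum came from an overnight culture at a final (2-7) × 10^5 CFU/mL. Plates were incubated overnight at 37 °C. MIC was the lowest concentration with no visible growth.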
# [4] = tested on: Pseudomonas aeruginosa; test: Antimicrobial activity against Pseudomonas aeruginosa LES400 after overnight incubation by broth microdilution method; method in brief: as §2
# [5] = tested on: Pseudomonas aeruginosa; test: Antimicrobial activity against multidrug-resistant Pseudomonas aeruginosa Brazil 9 isolate after overnight incubation by broth microdilution method; method in brief: as §2
# [6] = tested on: Pseudomonas aeruginosa; test: Antimicrobial activity against Pseudomonas aeruginosa H1027 after overnight incubation by broth microdilution method; method in brief: as §1
# [7] = tested on: Enterococcus faecalis; test: Antimicrobial activity against Enterococcus faecalis ATCC 29212 after overnight incubation by broth microdilution method; method in brief: as §1
# [8] = tested on: Escherichia coli; test: Antimicrobial activity against extended-spectrum beta-lactamase producing Escherichia coli 63103 after overnight incubation by broth microdilution method; method in brief: as §1
# [9] = tested on: Pseudomonas aeruginosa; test: Antimicrobial activity against multidrug-resistant Pseudomonas aeruginosa Brazil 213 isolate after overnight incubation by broth microdilution method; method in brief: as §2
# [10] = tested on: Stenotrophomonas maltophilia; test: Antimicrobial activity against Pseudomonas maltophilia ATCC 13637 after overnight incubation by broth microdilution method; method in brief: as §1
# [11] = tested on: Pseudomonas aeruginosa; test: Antimicrobial activity against Pseudomonas aeruginosa H1030 after overnight incubation by broth microdilution method; method in brief: as §2
# [12] = tested on: Pseudomonas aeruginosa; test: Antimicrobial activity against Pseudomonas aeruginosa H103 after overnight incubation by broth microdilution method; method in brief: as §1
# [13] = tested on: Enterobacter cloacae; test: Antimicrobial activity against class C chromosomal beta lactamase expressing Enterobacter cloacae 218R after overnight incubation by broth microdilution method; method in brief: as §1
# [14] = tested on: Staphylococcus aureus; test: Antimicrobial activity against methicillin-resistant Staphylococcus aureus C623 after overnight incubation by broth microdilution method; method in brief: as §2
# [15] = tested on: Klebsiella pneumoniae; test: Antimicrobial activity against extended-spectrum beta-lactamase-resistant Klebsiella pneumoniae 63575 after overnight incubation by broth microdilution method; method in brief: as §2
# [16] = tested on: Enterococcus faecium; test: Antimicrobial activity against vancomycin-resistant Enterococcus faecium mic80(VanA) isolate after overnight incubation by broth microdilution method; method in brief: as §2
# [17] = tested on: Enterococcus faecium; test: Antimicrobial activity against vancomycin-resistant Enterococcus faecium t62764(VanB) isolate after overnight incubation by broth microdilution method; method in brief: as §2
# [18] = tested on: Enterococcus faecalis; test: Antimicrobial activity against vancomycin-resistant Enterococcus faecalis f43559 (VanB) isolate after overnight incubation by broth microdilution method; method in brief: as §2
# [19] = tested on: Enterococcus faecalis; test: Antimicrobial activity against vancomycin-resistant Enterococcus faecalis w6190(VanA) isolate after overnight incubation by broth microdilution method; method in brief: as §2
# [20] = tested on: Pseudomonas aeruginosa; test: Antimicrobial activity against multidrug-resistant Pseudomonas aeruginosa Brazil 198 isolate after overnight incubation by broth microdilution method; method in brief: as §2
# [21] = tested on: Klebsiella pneumoniae; test: Antimicrobial activity against extended-spectrum beta-lactamase-resistant Klebsiella pneumoniae 61962 after overnight incubation by broth microdilution method; method in brief: as §2
substance,measurement,setting,value
H-WHGGQKWRK-OH,Ratio IC50,[1],8.5
H-RWFRWWKRW-OH,Ratio IC50,[1],0.26
H-RRWFVKWWY-OH,Ratio IC50,[1],0.52
H-GRNGWYRIN-OH,Ratio IC50,[1],10.74
H-KKRWLWWWR-OH,Ratio IC50,[1],0.3
H-HYKFQRWIK-OH,Ratio IC50,[1],2.79
H-AFRGSRHRM-OH [AFRGSRHRM],Ratio IC50,[1],11.36
H-IRRRWWWIV-OH,Ratio IC50,[1],0.23
H-WKRWRWIRW-OH,Ratio IC50,[1],0.28
H-RRMGNGGFR-OH,Ratio IC50,[1],8.71
H-RKWWRWWRW-OH,Ratio IC50,[1],0.31
H-SWYRTRKRV-OH,Ratio IC50,[1],6.66
H-RRRKWWIWW-OH,Ratio IC50,[1],0.18
H-RWRIKRWWW-OH,Ratio IC50,[1],0.12
H-RIWYWYKRW-OH,Ratio IC50,[1],0.36
H-IRQWWRRWW-OH,Ratio IC50,[1],0.5
H-GVRVQRNSK-OH,Ratio IC50,[1],25
H-KWRRWKRWW-OH,Ratio IC50,[1],0.15
H-RQNGVWRVF-OH,Ratio IC50,[1],8.26
H-GRRVMNQKR-OH,Ratio IC50,[1],9.83
H-RRFKKWYWY-OH,Ratio IC50,[1],0.26
H-RKRTKVTWI-OH,Ratio IC50,[1],5.11
H-ASKRVGVRN-OH,Ratio IC50,[1],8.17
H-TRGWSLGTR-OH,Ratio IC50,[1],12.15
H-RLARIVVIRVAR-OH,MIC,[2],24 µM
same,MIC,[3],24 µM
same,MIC,[4],95 µM
same,MIC,[5],192 µM
same,MIC,[6],12 µM
same,MIC,[7],12 µM
same,MIC,[8],24 µM
same,MIC,[9],192 µM
same,MIC,[10],3 µM
same,MIC,[11],95 µM
same,MIC,[12],48 µM
same,MIC,[13],24 µM
same,MIC,[14],24 µM
same,MIC,[15],192 µM
same,MIC,[16],12 µM
same,MIC,[17],3 µM
same,MIC,[18],48 µM
same,MIC,[19],48 µM
same,MIC,[20],95 µM
same,MIC,[21],192 µM
H-WHYRSQVGR-OH,Ratio IC50,[1],6.65
H-RWKIFIRWW-OH,Ratio IC50,[1],1.82
H-VVLKIVRRF-OH,MIC,[2],241 µM
same,MIC,[3],241 µM
same,MIC,[4],> 241 µM
same,MIC,[6],241 µM
same,MIC,[7],241 µM
same,MIC,[8],> 241 µM
same,MIC,[10],60 µM
same,MIC,[11],> 241 µM
same,MIC,[12],> 241 µM
same,MIC,[13],241 µM
same,MIC,[14],241 µM
same,MIC,[15],> 241 µM
same,MIC,[16],241 µM
same,MIC,[17],60 µM
same,MIC,[18],> 241 µM
same,MIC,[19],> 241 µM
same,Ratio IC50,[1],25
same,MIC,[21],> 241 µM
H-LRFILWWKR-OH,Ratio IC50,[1],0.88
